In ChEMBL document CHEMBL5653631, “A Potent and Selective ULK1 Inhibitor Suppresses Autophagy and Sensitizes Cancer Cells to Nutrient Stress” (iScience, 2018):

Legend:
[1] = biological target: Mitogen-activated protein kinase kinase kinase kinase 1 (Homo sapiens) (UniProt Q92918); experiment: Inhibition of human recombinant HPK1 at 40 nM in presence of ATP by radiometric assay relative to control
[2] = biological target: Cyclin-dependent kinase 12 (Homo sapiens) (UniProt Q9NYV4); experiment: Inhibition of human recombinant CRK7 at 40 nM in presence of ATP by radiometric assay relative to control
[3] = biological target: T1, TGF-beta receptor type-1 (Homo sapiens) (UniProt P36897); experiment: Inhibition of human recombinant TGFbR1 at 40 nM in presence of ATP by radiometric assay relative to control
T1 sequence (whole entry): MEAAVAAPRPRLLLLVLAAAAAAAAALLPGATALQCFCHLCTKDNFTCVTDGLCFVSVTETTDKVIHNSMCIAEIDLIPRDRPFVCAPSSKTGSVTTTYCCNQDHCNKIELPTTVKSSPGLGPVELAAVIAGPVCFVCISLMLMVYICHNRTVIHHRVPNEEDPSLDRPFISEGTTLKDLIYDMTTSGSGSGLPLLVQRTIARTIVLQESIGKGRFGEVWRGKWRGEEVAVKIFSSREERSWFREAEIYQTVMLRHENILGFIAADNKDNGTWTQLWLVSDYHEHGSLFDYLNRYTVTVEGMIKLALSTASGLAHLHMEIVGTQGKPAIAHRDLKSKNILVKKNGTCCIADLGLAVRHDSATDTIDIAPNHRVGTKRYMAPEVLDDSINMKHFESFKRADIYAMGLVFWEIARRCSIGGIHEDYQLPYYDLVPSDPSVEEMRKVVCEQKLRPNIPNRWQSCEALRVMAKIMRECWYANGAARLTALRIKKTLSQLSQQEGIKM

[4] = biological target: Protein kinase C delta type (Homo sapiens) (UniProt Q05655); experiment: Inhibition of human recombinant PKCd at 40 nM in presence of ATP by radiometric assay relative to control
[5] = biological target: Calcium/calmodulin-dependent protein kinase type 1G (Homo sapiens) (UniProt Q96NX5); experiment: Inhibition of human recombinant CaMK1g at 500 nM related to control ULK1
[6] = biological target: Transcription initiation factor TFIID subunit 1-like (Homo sapiens) (UniProt Q8IZX4); experiment: Inhibition of human recombinant TAF1L at 15 nM related to control ULK1
[7] = biological target: T2, Serine/threonine-protein kinase PLK4 (Homo sapiens) (UniProt O00444); experiment: Inhibition of human recombinant PLK4 at 15 nM related to control ULK1
T2 sequence (whole entry): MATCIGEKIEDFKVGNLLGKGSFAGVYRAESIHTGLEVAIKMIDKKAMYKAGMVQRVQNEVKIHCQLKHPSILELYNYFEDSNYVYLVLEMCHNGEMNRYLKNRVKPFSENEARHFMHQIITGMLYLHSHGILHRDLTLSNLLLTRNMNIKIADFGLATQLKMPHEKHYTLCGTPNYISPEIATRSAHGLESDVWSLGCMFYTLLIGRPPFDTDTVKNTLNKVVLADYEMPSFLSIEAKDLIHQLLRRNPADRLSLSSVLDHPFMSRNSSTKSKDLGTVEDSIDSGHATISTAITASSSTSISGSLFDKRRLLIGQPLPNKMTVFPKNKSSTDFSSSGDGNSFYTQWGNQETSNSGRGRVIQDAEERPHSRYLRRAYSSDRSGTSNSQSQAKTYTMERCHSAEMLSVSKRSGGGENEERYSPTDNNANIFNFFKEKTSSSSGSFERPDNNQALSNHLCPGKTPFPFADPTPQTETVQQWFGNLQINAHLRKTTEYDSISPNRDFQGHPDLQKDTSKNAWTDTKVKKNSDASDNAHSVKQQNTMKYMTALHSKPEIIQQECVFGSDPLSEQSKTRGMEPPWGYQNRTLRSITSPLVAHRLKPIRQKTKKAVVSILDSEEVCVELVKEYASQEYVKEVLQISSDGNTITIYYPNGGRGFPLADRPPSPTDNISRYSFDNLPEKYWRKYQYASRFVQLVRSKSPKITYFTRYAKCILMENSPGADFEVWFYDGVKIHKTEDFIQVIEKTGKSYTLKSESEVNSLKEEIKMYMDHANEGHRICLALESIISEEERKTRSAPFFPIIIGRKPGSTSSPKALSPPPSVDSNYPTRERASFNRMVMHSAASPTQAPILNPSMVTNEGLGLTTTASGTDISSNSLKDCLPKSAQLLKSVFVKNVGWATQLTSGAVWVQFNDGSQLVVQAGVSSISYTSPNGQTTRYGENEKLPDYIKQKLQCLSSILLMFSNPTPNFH

[8] = biological target: Serine/threonine-protein kinase N1 (Homo sapiens) (UniProt Q16512); experiment: Inhibition of human recombinant PKN1 at 15 nM in presence of ATP by radiometric assay relative to control
[9] = biological target: Cyclin-dependent kinase 2 (Homo sapiens) (UniProt P24941); experiment: Inhibition of human recombinant CDK2 at 15 nM related to control ULK1
[10] = biological target: T3, Receptor-interacting serine/threonine-protein kinase 1 (Homo sapiens) (UniProt Q13546); experiment: Inhibition of human recombinant RIPK1 at 15 nM related to control ULK1
T3 sequence (whole entry): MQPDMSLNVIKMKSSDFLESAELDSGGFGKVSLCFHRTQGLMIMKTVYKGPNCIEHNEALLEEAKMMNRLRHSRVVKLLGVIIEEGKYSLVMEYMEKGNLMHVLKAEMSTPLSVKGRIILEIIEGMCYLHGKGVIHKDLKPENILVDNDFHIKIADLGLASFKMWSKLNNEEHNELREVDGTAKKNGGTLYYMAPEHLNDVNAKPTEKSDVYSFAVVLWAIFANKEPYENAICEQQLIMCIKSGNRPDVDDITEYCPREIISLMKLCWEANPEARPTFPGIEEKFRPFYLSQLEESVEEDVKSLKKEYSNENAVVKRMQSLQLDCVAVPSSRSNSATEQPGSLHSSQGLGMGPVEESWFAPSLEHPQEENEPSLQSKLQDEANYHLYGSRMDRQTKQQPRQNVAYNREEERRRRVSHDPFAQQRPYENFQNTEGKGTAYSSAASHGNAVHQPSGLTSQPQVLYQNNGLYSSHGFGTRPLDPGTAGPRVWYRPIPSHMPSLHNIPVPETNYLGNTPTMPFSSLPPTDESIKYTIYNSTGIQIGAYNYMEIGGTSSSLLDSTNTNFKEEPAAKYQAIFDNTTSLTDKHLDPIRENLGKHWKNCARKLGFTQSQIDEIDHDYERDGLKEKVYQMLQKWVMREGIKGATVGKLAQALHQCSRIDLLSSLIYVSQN

[11] = biological target: Bone morphogenetic protein receptor type-1B (Homo sapiens) (UniProt O00238); experiment: Inhibition of human recombinant BMPR1B at 15 nM in presence of ATP by radiometric assay relative to control
Method in brief: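 Part of a radiometric in vitro activity panel of 327 recombinant human kinases. Each kinase was tested in duplicate at one inhibitor concentration. Activity remaining was expressed as a percentage of the vehicle control, and percent inhibition was taken as 100 minus that value.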

Calcium/calmodulin-dependent protein kinase type 1G (Homo sapiens), sequence (Q96NX5 whole entry): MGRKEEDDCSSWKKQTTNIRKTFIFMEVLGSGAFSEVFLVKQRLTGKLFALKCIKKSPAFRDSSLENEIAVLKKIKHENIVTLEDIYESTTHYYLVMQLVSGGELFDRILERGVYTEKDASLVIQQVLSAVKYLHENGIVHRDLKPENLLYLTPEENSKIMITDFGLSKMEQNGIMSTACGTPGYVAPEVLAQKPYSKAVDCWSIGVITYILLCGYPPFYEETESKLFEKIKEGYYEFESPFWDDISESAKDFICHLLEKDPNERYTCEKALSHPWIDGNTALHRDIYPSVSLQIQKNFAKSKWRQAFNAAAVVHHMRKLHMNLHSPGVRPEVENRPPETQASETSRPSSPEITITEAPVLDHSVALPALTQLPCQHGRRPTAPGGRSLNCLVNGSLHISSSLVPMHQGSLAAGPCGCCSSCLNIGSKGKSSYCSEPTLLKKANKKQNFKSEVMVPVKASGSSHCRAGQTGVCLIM
Cyclin-dependent kinase 12 (Homo sapiens), sequence (Q9NYV4 whole entry, looked up): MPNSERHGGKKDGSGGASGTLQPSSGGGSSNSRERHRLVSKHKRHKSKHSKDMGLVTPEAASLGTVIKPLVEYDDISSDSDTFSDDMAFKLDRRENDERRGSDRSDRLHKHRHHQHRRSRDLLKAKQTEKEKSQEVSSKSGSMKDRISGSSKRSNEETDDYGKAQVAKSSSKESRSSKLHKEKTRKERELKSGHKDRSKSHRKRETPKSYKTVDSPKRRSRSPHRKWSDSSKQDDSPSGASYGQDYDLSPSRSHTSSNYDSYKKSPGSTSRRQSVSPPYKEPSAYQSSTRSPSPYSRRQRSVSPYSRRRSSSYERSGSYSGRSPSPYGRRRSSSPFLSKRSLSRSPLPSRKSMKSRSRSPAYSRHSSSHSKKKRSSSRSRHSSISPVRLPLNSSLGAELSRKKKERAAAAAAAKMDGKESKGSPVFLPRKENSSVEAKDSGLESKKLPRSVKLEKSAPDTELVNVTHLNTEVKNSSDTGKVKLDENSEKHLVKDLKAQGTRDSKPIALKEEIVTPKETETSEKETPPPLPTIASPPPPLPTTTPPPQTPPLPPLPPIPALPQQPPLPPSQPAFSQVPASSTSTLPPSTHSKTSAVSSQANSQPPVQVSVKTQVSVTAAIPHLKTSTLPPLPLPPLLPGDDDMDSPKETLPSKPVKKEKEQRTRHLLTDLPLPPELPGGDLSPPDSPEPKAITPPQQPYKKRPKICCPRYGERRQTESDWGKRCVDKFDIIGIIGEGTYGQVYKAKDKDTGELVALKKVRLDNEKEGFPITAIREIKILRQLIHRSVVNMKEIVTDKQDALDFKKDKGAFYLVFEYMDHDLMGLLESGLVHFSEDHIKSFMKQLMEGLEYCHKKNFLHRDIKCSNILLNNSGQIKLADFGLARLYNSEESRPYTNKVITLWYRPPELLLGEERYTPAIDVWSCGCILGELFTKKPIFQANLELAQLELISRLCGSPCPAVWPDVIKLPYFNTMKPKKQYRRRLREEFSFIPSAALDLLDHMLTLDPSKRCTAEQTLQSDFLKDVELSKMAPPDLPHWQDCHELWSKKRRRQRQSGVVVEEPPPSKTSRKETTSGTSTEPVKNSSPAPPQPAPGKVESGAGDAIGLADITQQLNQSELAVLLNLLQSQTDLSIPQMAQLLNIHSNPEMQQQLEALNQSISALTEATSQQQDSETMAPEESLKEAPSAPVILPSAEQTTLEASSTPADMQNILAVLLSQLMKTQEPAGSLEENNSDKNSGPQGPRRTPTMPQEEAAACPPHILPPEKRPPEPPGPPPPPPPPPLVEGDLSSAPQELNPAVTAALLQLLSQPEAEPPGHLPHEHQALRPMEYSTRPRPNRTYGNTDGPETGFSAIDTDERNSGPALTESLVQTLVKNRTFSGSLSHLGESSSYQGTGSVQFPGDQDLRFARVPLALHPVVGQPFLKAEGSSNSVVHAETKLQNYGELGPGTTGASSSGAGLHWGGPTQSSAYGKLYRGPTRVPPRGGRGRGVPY
Serine/threonine-protein kinase N1 (Homo sapiens), sequence (Q16512 2-942 limits assumed): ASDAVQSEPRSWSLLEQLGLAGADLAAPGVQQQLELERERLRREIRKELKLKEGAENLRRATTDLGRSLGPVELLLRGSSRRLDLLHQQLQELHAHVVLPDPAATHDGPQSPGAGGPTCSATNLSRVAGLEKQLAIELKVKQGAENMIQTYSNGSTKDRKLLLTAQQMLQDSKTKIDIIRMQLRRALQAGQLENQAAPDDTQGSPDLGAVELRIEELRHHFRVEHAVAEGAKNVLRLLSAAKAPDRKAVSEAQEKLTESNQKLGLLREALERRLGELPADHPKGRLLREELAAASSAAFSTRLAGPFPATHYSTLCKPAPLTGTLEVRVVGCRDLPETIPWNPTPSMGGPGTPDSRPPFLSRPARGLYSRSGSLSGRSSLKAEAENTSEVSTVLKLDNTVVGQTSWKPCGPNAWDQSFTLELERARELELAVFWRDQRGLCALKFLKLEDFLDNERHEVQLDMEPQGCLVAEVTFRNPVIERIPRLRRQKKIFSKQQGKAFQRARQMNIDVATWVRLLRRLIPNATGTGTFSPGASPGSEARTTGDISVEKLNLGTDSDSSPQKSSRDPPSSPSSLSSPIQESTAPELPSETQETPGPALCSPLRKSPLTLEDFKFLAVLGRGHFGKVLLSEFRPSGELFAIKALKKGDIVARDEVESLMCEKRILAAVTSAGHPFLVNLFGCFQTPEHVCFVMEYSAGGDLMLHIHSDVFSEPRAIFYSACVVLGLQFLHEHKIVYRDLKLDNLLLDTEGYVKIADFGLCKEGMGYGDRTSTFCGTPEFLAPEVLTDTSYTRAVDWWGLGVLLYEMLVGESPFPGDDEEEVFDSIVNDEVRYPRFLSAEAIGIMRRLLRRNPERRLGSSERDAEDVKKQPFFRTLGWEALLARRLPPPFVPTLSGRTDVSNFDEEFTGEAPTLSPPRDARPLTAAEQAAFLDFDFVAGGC
Mitogen-activated protein kinase kinase kinase kinase 1 (Homo sapiens), sequence (Q92918 whole entry, looked up): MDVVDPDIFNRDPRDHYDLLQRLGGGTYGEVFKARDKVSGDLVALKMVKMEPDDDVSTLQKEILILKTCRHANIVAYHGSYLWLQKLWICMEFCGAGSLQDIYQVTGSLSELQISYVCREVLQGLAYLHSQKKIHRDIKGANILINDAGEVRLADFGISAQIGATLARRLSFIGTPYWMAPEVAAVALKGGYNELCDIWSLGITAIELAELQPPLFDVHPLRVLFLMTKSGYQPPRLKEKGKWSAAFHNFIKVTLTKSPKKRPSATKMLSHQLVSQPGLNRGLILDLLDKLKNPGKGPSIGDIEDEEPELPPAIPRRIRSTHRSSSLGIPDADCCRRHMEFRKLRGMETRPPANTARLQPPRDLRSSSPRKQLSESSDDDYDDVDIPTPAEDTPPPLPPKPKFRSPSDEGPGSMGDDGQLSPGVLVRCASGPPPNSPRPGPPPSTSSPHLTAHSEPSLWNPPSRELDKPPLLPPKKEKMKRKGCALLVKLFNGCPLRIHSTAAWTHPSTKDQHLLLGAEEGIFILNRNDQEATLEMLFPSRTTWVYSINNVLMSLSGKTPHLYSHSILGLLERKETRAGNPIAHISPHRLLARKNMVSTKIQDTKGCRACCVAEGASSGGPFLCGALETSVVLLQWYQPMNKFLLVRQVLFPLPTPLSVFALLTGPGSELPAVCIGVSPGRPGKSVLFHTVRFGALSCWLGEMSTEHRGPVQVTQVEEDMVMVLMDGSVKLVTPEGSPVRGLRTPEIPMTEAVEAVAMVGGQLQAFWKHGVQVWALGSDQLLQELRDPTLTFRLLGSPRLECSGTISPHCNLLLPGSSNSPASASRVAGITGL
Protein kinase C delta type (Homo sapiens), sequence (Q05655 whole entry, looked up): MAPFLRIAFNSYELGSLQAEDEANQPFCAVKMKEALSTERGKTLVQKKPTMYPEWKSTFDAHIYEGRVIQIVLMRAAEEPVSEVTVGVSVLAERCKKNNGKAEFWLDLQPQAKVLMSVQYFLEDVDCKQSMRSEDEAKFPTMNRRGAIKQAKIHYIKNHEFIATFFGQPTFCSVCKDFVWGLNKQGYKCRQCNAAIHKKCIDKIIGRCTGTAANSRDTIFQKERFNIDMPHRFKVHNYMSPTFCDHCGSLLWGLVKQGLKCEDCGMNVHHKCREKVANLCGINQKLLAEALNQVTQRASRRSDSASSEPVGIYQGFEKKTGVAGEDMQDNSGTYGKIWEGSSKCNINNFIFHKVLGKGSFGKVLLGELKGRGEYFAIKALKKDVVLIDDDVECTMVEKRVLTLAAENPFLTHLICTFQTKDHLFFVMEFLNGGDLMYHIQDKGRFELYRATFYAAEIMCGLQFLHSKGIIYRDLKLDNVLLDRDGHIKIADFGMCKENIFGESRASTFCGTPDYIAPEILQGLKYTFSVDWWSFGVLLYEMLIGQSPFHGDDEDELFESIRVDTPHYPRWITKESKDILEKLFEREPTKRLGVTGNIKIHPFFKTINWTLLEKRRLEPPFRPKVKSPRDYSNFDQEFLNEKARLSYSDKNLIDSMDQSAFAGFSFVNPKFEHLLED
Bone morphogenetic protein receptor type-1B (Homo sapiens), sequence (O00238 whole entry): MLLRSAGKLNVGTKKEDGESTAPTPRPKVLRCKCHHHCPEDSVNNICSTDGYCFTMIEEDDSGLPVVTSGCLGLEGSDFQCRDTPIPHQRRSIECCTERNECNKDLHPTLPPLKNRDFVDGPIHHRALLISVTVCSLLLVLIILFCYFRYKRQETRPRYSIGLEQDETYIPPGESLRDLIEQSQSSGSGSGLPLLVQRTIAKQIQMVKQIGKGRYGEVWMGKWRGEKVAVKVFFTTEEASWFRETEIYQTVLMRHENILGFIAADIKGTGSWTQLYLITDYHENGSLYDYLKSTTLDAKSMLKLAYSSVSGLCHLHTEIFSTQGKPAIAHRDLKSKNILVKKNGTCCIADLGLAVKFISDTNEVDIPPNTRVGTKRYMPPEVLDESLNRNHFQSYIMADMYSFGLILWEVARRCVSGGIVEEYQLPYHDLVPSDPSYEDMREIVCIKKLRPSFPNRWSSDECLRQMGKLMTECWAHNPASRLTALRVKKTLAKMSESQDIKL

With `O=C(N[C@@H](C1CC1)C(F)(F)F)c1cc(-c2cnn3cc(-c4ccc(F)cc4)cnc23)cs1` as the compound, how does the inhibition [1] read?
The inhibition was 0%.

And the inhibition [2]?
The inhibition was 7%.

And the inhibition [3]?
Its inhibition is 0%.

And the inhibition [4]?
Its inhibition is 3%.

With `CNC(=O)c1ccccc1Oc1nc(Nc2cc(OC)c(OC)c(OC)c2)ncc1Br` as the compound, how does the fold change (FC) [5] read?
The fold change (FC) was 0.08.

Which results are given for `CC(C)[C@H](NC(=O)c1cc(-c2cnn3cc(-c4ccc(OCCN5CCCCC5)cc4)cnc23)cs1)C(F)(F)F`?
fold change (FC) [6]: 0.49; fold change (FC) [7]: 0.35; inhibition [8]: 0%; fold change (FC) [9]: 0.01; fold change (FC) [10]: 0.01; inhibition [11]: 24%
